Results from ChEMBL document CHEMBL1671828 (ACS Med Chem Lett, 2011).
Active and inactive are the calls of the source. The calls are words filed in the database; no cut-off is given here.

How the values were obtained:
[1] = molecular target: Sodium-dependent serotonin transporter (Rattus norvegicus, UniProt P31652); assay: Displacement of [3H]citalopram from SERT in Sprague-Dawley rat brain membranes; format: cell membranes, Membrane
[2] = molecular target: Sodium-dependent dopamine transporter (Rattus norvegicus, UniProt P23977); format: cell membranes, Sprague-Dawley, Brain, Membrane
[3] = molecular target: Transporter (Rattus norvegicus) (UniProt Q63380); assay: Displacement of [3H]nisoxetine from NET in Sprague-Dawley rat brain membranes at 10 uM; format: cell membranes; settings: Membrane
[4] = molecular target: Sodium-dependent serotonin transporter (Rattus norvegicus) (UniProt P31652); assay: Displacement of [3H]citalopram from SERT in Sprague-Dawley rat brain membranes at 10 uM; format: cell membranes; settings: Membrane
[5] = test system: Mus musculus; assay: Increase in horizontal locomotor activity in mouse measured after 30 mins post 4 hrs drug administration; format: functional, organism-based
Method in brief: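 Mice; horizontal locomotor activity counts per min recorded over the first 30 min of each of the 4 h after drug injection. Several doses (mg/kg) were tested to give dose-effect curves. Each point is the average of six mice.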

[6] = molecular target: Transporter (Rattus norvegicus, UniProt Q63380); assay: Displacement of [3H]nisoxetine from NET in Sprague-Dawley rat brain membranes; format: cell membranes, Membrane
[7] = molecular target: Sodium-dependent dopamine transporter (Rattus norvegicus) (UniProt P23977); assay: Inhibition of [3H]dopamine uptake at DAT in Sprague-Dawley rat brain membranes at 10 uM; format: cell membranes; settings: Membrane
Sodium-dependent dopamine transporter (Rattus norvegicus), sequence (P23977 whole entry): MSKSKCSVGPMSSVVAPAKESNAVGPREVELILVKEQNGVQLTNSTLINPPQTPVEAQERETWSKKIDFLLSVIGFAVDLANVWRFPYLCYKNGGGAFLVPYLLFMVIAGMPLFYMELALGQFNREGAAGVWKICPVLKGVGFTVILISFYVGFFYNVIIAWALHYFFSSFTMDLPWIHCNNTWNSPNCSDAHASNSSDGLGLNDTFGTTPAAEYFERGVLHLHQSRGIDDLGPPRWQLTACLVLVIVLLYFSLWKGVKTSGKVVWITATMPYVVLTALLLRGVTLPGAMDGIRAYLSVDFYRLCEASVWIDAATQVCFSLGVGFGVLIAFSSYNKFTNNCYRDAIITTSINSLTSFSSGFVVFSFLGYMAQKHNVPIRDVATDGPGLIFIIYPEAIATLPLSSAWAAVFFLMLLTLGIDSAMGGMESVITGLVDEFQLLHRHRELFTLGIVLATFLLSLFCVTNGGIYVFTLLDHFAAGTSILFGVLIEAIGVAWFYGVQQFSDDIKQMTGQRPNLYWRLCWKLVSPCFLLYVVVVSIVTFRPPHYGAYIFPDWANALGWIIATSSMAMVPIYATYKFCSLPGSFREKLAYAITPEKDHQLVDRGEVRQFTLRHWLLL

Transporter, sequence (Q63380 whole entry): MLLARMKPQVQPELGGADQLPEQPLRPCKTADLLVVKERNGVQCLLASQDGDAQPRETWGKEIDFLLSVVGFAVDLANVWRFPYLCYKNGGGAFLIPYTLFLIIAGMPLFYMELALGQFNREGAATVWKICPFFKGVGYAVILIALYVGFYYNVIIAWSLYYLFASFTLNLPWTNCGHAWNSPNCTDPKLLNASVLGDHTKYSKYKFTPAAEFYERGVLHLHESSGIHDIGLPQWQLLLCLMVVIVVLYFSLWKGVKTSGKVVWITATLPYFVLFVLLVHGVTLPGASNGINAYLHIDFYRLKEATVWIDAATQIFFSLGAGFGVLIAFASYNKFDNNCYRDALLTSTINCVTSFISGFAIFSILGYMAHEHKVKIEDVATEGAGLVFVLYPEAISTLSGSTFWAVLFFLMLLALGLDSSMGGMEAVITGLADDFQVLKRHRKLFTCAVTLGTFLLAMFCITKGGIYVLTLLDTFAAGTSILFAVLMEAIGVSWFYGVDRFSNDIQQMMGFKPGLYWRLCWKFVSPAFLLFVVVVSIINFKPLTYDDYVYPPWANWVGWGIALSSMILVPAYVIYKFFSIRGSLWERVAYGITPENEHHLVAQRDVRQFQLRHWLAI
Transporter (Rattus norvegicus), sequence (Q63380 as listed by the source): as the sequence (Q63380 whole entry) above
Sodium-dependent dopamine transporter, sequence (P23977 whole entry): as the sequence (P23977 whole entry) above
Sodium-dependent serotonin transporter (Rattus norvegicus), sequence (P31652 whole entry): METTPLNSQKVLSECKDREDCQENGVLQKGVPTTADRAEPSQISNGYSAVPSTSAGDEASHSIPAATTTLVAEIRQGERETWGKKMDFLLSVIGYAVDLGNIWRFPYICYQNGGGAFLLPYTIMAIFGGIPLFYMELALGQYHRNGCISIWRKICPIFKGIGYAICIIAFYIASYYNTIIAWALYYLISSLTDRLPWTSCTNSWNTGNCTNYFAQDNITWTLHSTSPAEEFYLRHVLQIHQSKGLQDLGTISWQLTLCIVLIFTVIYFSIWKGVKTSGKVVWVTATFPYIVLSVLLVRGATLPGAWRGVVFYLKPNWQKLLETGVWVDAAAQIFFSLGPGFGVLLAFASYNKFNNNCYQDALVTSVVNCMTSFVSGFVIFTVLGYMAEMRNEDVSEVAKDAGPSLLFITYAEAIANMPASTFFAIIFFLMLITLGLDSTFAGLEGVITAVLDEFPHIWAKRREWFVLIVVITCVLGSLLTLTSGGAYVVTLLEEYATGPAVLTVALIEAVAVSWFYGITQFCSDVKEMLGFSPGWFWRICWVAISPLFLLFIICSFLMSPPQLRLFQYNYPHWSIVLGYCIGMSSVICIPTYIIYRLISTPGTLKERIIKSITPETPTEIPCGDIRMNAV
Sodium-dependent serotonin transporter, sequence (P31652 whole entry): as above

SMILES	Ki [1] [µM]	Ki [2] [µM]	inhibition [3]	inhibition [4]	Activity [5]	Ki [6] [µM]	inhibition [7]
CN(C)C(=O)C[S+]([O-])C(c1ccc(Cl)cc1)c1ccc(Cl)cc1 (racemic)	22.3	34.6	inactive				
O=C(C[S+]([O-])C(c1ccccc1)c1ccccc1)NCCCc1ccccc1 (racemic)		2.66	inactive	inactive			
NC(=O)C[S+]([O-])C(c1ccccc1)c1ccccc1 (racemic)			inactive	inactive	Dose-dependent effect		
CN(C)C(=O)CSC(c1ccc(Br)cc1)c1ccc(Br)cc1	3.21	2.45				19.2	
CNC(=O)C[S+]([O-])C(c1ccc(Cl)cc1)c1ccc(Cl)cc1 (racemic)		2.44	inactive	inactive			
CN(C)C(=O)CSC(c1ccccc1)c1ccccc1		16.5	inactive	inactive			
[O-][S+](CCN1CCOCC1)C(c1ccccc1)c1ccccc1 (racemic)			inactive	inactive			inactive
NC(=O)CSC(c1ccc(Br)cc1)c1ccc(Br)cc1	2.2	1.93				77.7	
CN(C)C(=O)C[S+]([O-])C(c1ccc(F)cc1)c1ccc(F)cc1 (racemic)	16.2		inactive				inactive
CN(C)C(=O)CSC(c1ccc(F)cc1)c1ccc(F)cc1	25.9	9.51	inactive				
CN(C)C(=O)C[S+]([O-])C(c1ccccc1)c1ccccc1 (racemic)			inactive	inactive			inactive
NC(=O)C[S+]([O-])C(c1ccc(Br)cc1)c1ccc(Br)cc1 (racemic)	10.6	0.6	inactive				
NC(=O)C[S@+]([O-])C(c1ccccc1)c1ccccc1			inactive	inactive	Dose-dependent effect		
NC(=O)C[S@@+]([O-])C(c1ccccc1)c1ccccc1			inactive	inactive	Dose-dependent effect		
CN(C)CC[S+]([O-])C(c1ccc(Cl)cc1)c1ccc(Cl)cc1 (racemic)	0.406	2.89				36.2	
NC(=O)C[S+]([O-])C(c1ccc(F)cc1)c1ccc(F)cc1 (racemic)		2.19	inactive	inactive			
CN(C)C(=O)CSC(c1ccc(Cl)cc1)c1ccc(Cl)cc1	5.98	4.51				42.5	
NC(=O)CSC(c1ccc(F)cc1)c1ccc(F)cc1		1.57	inactive	inactive			
CN(C)CC[S+]([O-])C(c1ccccc1)c1ccccc1 (racemic)	45.8		inactive				inactive
CN(C)C(=O)C[S+]([O-])C(c1ccc(Br)cc1)c1ccc(Br)cc1 (racemic)	14.2	21.3	inactive				
CNC(=O)C[S+]([O-])C(c1ccc(Br)cc1)c1ccc(Br)cc1 (racemic)	33.2	1.65	inactive				
NC(=O)C[S+]([O-])C(c1ccc(Cl)cc1)c1ccc(Cl)cc1 (racemic)	39		inactive		Dose-dependent effect		
NC(=O)CSC(c1ccc(Cl)cc1)c1ccc(Cl)cc1	12.7	2.23					
